In ChEMBL document CHEMBL1152488, “Synthesis and evaluation of pyrido[1,2-a]pyrimidines as inhibitors of nitric oxide synthases” (Eur J Med Chem, 2009):

Assays:
[1] = target: T1, Nitric oxide synthase 3 (Bos taurus) (UniProt P29473); assay: Inhibition of bovine eNOS expressed in insect Sf9 cells assessed as residual activity at 100 uM by Griess assay relative to control
T1 sequence (whole entry): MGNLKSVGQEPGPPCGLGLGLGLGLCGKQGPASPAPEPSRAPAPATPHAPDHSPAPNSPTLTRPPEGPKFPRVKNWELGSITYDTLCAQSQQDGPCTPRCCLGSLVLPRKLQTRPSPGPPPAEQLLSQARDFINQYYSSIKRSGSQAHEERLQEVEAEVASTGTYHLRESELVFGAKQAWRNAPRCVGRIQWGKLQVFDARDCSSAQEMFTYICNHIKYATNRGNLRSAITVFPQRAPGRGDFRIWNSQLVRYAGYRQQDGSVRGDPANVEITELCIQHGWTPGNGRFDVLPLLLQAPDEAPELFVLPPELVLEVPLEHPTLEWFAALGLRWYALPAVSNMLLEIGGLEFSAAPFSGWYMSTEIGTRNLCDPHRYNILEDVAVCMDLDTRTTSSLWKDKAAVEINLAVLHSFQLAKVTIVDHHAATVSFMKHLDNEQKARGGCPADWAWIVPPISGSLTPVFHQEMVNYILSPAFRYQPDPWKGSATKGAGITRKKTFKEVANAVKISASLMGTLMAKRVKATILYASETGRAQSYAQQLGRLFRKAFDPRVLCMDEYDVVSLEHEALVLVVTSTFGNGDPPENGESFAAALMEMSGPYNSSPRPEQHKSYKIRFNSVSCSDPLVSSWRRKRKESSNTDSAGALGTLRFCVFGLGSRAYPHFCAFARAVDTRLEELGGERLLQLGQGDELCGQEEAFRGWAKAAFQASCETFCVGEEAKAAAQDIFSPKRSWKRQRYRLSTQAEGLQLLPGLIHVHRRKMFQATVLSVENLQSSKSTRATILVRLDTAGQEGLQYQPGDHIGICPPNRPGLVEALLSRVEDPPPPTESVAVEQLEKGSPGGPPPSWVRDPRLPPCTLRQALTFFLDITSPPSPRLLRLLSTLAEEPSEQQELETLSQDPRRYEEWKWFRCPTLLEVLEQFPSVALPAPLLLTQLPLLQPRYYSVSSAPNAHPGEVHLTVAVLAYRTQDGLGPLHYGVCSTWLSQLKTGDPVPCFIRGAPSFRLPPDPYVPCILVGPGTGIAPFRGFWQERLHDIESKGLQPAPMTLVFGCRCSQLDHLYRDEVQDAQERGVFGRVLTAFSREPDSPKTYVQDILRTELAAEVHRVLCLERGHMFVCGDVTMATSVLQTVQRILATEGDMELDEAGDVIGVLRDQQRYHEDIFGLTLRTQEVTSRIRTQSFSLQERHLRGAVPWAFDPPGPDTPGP
Summary of the method: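 Bovine eNOS from Sf9 cells. Reaction: triethanolamine buffer pH 7.5, 0.5 mM Ca2+, 10 µg/ml CaM, 10 µM H4B, FAD, FMN, 0.5 mM NADPH, 1 mM L-arginine, with 100 µM compound, 20 min at 37 °C. After NADPH removal by LDH/pyruvate, nitrite measured by Griess at 543 nm. Expressed as % residual activity versus 1% DMSO control, 5 experiments.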

[2] = target: T2, Nitric oxide synthase, inducible (Mus musculus) (UniProt P29477); assay: Inhibition of mouse iNOS expressed in insect Sf9 cells assessed as residual activity at 100 uM by Griess assay relative to control
T2 sequence (whole entry): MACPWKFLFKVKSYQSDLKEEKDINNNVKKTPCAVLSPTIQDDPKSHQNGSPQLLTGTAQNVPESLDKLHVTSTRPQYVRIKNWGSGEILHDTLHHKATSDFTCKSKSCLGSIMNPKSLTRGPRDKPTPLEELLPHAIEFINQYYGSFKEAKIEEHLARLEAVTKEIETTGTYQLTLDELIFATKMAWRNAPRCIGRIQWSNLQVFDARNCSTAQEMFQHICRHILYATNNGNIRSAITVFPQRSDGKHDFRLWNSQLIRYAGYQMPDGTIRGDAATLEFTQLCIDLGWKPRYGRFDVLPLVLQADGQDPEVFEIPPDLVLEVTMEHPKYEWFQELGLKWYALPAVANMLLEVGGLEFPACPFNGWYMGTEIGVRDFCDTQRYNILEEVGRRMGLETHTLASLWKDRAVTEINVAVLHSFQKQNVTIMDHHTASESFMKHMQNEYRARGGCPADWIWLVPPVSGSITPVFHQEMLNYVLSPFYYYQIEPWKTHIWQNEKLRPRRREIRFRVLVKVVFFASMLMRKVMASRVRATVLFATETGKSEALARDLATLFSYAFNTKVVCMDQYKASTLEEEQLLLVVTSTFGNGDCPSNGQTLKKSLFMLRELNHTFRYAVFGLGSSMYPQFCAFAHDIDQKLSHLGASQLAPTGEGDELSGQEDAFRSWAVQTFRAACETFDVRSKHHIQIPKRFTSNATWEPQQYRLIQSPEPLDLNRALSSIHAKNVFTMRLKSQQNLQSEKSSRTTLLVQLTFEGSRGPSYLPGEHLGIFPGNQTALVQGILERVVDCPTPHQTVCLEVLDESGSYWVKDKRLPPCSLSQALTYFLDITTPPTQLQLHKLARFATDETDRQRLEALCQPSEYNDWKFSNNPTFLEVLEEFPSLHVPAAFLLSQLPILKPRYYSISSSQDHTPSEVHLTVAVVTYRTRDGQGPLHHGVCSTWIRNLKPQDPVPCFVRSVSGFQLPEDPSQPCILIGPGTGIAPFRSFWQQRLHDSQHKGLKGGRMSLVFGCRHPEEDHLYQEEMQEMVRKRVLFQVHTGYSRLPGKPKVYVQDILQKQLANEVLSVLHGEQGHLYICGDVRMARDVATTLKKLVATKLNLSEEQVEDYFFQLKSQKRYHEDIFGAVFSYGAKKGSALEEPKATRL
Summary of the method: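 Murine iNOS produced in Sf9 insect cells. Buffer: 50 mM triethanolamine pH 7.5, 1 mM CHAPS, 10 mM 2-mercaptoethanol, 0.5 mM EDTA. Additions: 1 mM Mg2+, 5 µM FAD, 5 µM FMN, 0.5 mM NADPH, 10 µM H4B, 10 µg/ml CaM, 1 mM L-arginine. Compound at 100 µM final, 37 °C for 20 min. NADPH removed with LDH/pyruvate, then Griess read at 543 nm. Values are % of 1% DMSO control, 5 experiments.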

RAW264.7 = assay: Cytotoxicity against mouse RAW264.7 cells at 100 uM; format: cell-based; conditions: raw264.7, 100 µM
[3] = target: T2, Nitric oxide synthase, inducible (Mus musculus); assay: Inhibition of iNOS in LPS and IFN-gamma-stimulated mouse RAW264.7 cells assessed as inhibition of nitrite accumulation at 100 uM after 15 hrs by Griess assay; format: cell-based
Summary of the method: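 RAW 264.7 macrophages seeded at 100,000 cells/well in RPMI 1640 with 5% FCS and grown 24 h. Stimulated with 40 U/ml γ-IFN and 50 ng/ml LPS, with compound at 100 µM in 1% DMSO, for 15 h at 37 °C. Supernatant nitrite measured with Griess reagent at 550 nm against an NaNO2 calibration; 6–8 determinations.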

## COc1ccc2cc(C(=O)C3CN=C4C=C(C)C=CN4C3)ccc2c1 (centres undefined)
[1]
  Activity: 80%
[2]
  Activity: 72%

## O=C(c1ccc2ccccc2c1)C1CN=C2C=CC=CN2C1 (centres undefined)
[1]
  Activity: 80%
[2]
  Activity: 97%

## CC(=N)NCc1cccc(CN)c1
[1]
  Activity: 107%
[2]
  Activity: 3%

## CCSC(=N)N
[1]
  Activity: 27%
[2]
  Activity: 2%

## CC1=CC2=NCC(C(=O)c3ccc(OCc4ccc(C#N)cc4)cc3)CN2C=C1.[O-][Cl+3]([O-])([O-])O (centres undefined)
RAW264.7
  Activity: Non-toxic
[3]
  inhibition: 93%

## CC1=CC2=NCC(C(=O)c3ccc(Cl)cc3)CN2C=C1 (centres undefined)
[1]
  Activity: 20%
[2]
  Activity: 28%

## CC1=CC2=NCC(C(=O)c3ccccc3)CN2C=C1 (centres undefined)
[1]
  Activity: 40%
[2]
  Activity: 16%

## CC1=CC=CC2=NCC(C(=O)c3ccc(Br)cc3)CN12 (centres undefined)
[1]
  Activity: 93%
[2]
  Activity: 9%

## CC1=CC2=NCC(C(=O)c3ccc4cc(C)ccc4c3)CN2C(C)=C1.[O-][Cl+3]([O-])([O-])O (centres undefined)
RAW264.7
  Activity: Non-toxic
[3]
  inhibition: 89%

## CC1=CC2=NCC(C(=O)c3ccc(OCc4ccc(Cl)cc4)cc3)CN2C=C1.[O-][Cl+3]([O-])([O-])O (centres undefined)
RAW264.7
  Activity: Non-toxic
[3]
  inhibition: 92%

## CC1=CC2=NCC(C(=O)c3ccc(OCc4ccc(Br)cc4)cc3)CN2C=C1.Cl (centres undefined)
RAW264.7
  Activity: Non-toxic
[3]
  inhibition: 96%

## O=C(c1ccc(Br)cc1)C1CN=C2C=CC=CN2C1 (centres undefined)
[1]
  Activity: 86%
[2]
  Activity: 92%

## CC1=CC=CC2=NCC(C(=O)c3ccc(C)cc3)CN12.[O-][Cl+3]([O-])([O-])O (centres undefined)
[1]
  Activity: 101%
[2]
  Activity: 99%
RAW264.7
  Activity: Non-toxic
[3]
  inhibition: 72%

## CC1=CC=CC2=NCC(C(=O)c3ccc4ccccc4c3)CN12 (centres undefined)
[1]
  Activity: 75%
[2]
  Activity: 75%

## CC1=CC2=NCC(C(=O)c3ccc(-c4ccc(C#N)cc4)cc3)CN2C=C1.Cl (centres undefined)
RAW264.7
  Activity: Non-toxic
[3]
  inhibition: 82%

## CCCNC(=N)NCCC[C@H](N)C(=O)O
[1]
  Activity: 93%
[2]
  Activity: 88%

## COc1ccc(-c2ccc(C(=O)C3CN=C4C=C(C)C=CN4C3)cc2)cc1.Cl (centres undefined)
RAW264.7
  Activity: Non-toxic
[3]
  inhibition: 96%

## CC1=CC2=NCC(C(=O)c3ccc(-c4ccc(Br)cc4)cc3)CN2C=C1.[O-][Cl+3]([O-])([O-])O (centres undefined)
RAW264.7
  Activity: Non-toxic
[3]
  inhibition: 98%

## CC1=CC2=NCC(C(=O)c3ccc(-c4ccccc4)cc3)CN2C=C1 (centres undefined)
[1]
  Activity: 17%
[2]
  Activity: 40%

## CC1=CC2=NCC(C(=O)c3ccc4cc(C)ccc4c3)CN2C=C1.[O-][Cl+3]([O-])([O-])O (centres undefined)
[1]
  Activity: 49%
[2]
  Activity: 90%
RAW264.7
  Activity: Non-toxic
[3]
  inhibition: 86%

## CC1=CC2=NCC(C(=O)c3ccc(F)cc3)CN2C=C1 (centres undefined)
[1]
  Activity: 37%
[2]
  Activity: 78%

## CC1=CC=CC2=NCC(C(=O)c3ccc(F)cc3)CN12.[O-][Cl+3]([O-])([O-])O (centres undefined)
[1]
  Activity: 41%
[2]
  Activity: 83%
RAW264.7
  Activity: Non-toxic
[3]
  inhibition: 44%

## CC1=CC2=NCC(C(=O)c3ccc4ccccc4c3)CN2C=C1 (centres undefined)
[1]
  Activity: 50%
[2]
  Activity: 28%

## CC1=CC2=NCC(C(=O)c3ccc(Br)cc3)CN2C=C1 (centres undefined)
[1]
  Activity: 72%
[2]
  Activity: 33%

## O=C(c1ccc(Cl)c(Cl)c1)C1CN=C2C=CC=CN2C1.[O-][Cl+3]([O-])([O-])O (centres undefined)
[1]
  Activity: 83%
[2]
  Activity: 95%
RAW264.7
  Activity: Non-toxic
[3]
  inhibition: 59%

## COc1ccc(C(=O)C2CN=C3C=C(C)C=CN3C2)cc1F.[O-][Cl+3]([O-])([O-])O (centres undefined)
RAW264.7
  Activity: Non-toxic
[3]
  inhibition: 64%

## COc1ccc(C(=O)C2CN=C3C=CC=C(C)N3C2)cc1OC.[O-][Cl+3]([O-])([O-])O (centres undefined)
[1]
  Activity: 90%
[2]
  Activity: 95%
RAW264.7
  Activity: Non-toxic
[3]
  inhibition: 70%
